# Measurements: ChEMBL document CHEMBL3352416, “Discovery of carbohybrid-based 2-aminopyrimidine analogues as a new class of rapid-acting antimalarial agents using image-based cytological profiling assay” (J Med Chem, 2014)
# Test system: Plasmodium falciparum
# Assay: Antimalarial activity against Plasmodium falciparum K1 by automated image mining based cytological profiling assay
# Assay type: functional, organism-based
# In short: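 Parasite cultures in 384-well format, read by automated imaging. Infected erythrocytes detected by DAPI nuclear staining against WGA-AlexaFluor 488 host-cell stain, and viability by Mitotracker Red CMXRos. Total culture parasitaemia quantified. EC50 given as mean±SD of two independent experiments, each in duplicate.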
row,SMILES,EC50 [nM]
1,COc1ccc(CO[C@H]([C@H](COS(C)(=O)=O)N=[N+]=[N-])[C@H](OCc2ccc(OC)cc2)c2cnc(N(C)C)nc2)cc1,11700
2,COc1ccc(O[C@@H]([C@H](Oc2ccc(OC)cc2)c2cnn(C)c2)[C@@H](COC(c2ccccc2)(c2ccccc2)c2ccccc2)OS(C)(=O)=O)cc1,237
3,COc1ccc(CO[C@@H]([C@H](COS(C)(=O)=O)N=[N+]=[N-])[C@H](OCc2ccc(OC)cc2)c2cnc(N(C)C)nc2)cc1,6660
4,COc1ccc(CO[C@H]([C@H](OCc2ccc(OC)cc2)c2cnc(N(C)C)nc2)[C@@H](CO)OS(C)(=O)=O)cc1,5030
5,COc1ccc(CO[C@@H]([C@H](CO)N=[N+]=[N-])[C@H](OCc2ccc(OC)cc2)c2cnc(N(C)C)nc2)cc1,5450

# Further lines, results first:
row,EC50 [nM],SMILES
1,158,COc1ccc(CO[C@H]([C@H](OCc2ccc(OC)cc2)c2cnn(C)c2)[C@@H](COC(c2ccccc2)(c2ccccc2)c2ccccc2)OS(C)(=O)=O)cc1
2,200,COc1ccc(CO[C@@H]([C@H](O)COC(c2ccccc2)(c2ccccc2)c2ccccc2)[C@H](OCc2ccc(OC)cc2)c2cnc(N(C)C)nc2)cc1
3,559,COc1ccc(CO[C@H]([C@H](O)COC(c2ccccc2)(c2ccccc2)c2ccccc2)[C@H](OCc2ccc(OC)cc2)c2cnc(N(C)C)nc2)cc1
4,167,COc1ccc(CO[C@H]([C@H](COC(c2ccccc2)(c2ccccc2)c2ccccc2)N=[N+]=[N-])[C@H](OCc2ccc(OC)cc2)c2cnc(N(C)C)nc2)cc1
5,1200,COc1ccc(CO[C@H]([C@H](COCc2ccccc2)N=[N+]=[N-])[C@H](OCc2ccc(OC)cc2)c2cnc(N(C)C)nc2)cc1
6,198,COc1ccc(CO[C@@H]([C@H](OCc2ccc(OC)cc2)c2cnc(N(C)C)nc2)[C@@H](COC(c2ccccc2)(c2ccccc2)c2ccccc2)OS(C)(=O)=O)cc1
7,1420,COc1ccc(CO[C@@H]([C@H](COCc2ccccc2)N=[N+]=[N-])[C@H](OCc2ccc(OC)cc2)c2cnc(N(C)C)nc2)cc1
8,478,COc1ccc(CO[C@H]([C@H](O)COC(c2ccccc2)(c2ccccc2)c2ccccc2)[C@H](OCc2ccc(OC)cc2)c2cnn(C)c2)cc1
